The source made the active and inactive calls. The calls are words filed in the database; no cut-off is given here. Where a SMILES comes first, the peptide text is derived from it. Bridges are numbered along the chain shown (N, C = ends).
Legend:
Assay type in all cases: cell-based
A549 [1] = assay: Activation of amiloride-sensitive epithelial sodium channel in human A549 cells up to 480 nM at holding potential -100 to + 100 mV by whole cell patch clamp technique
How it was run: (§1)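 A549 cells (passages 80–90) were grown in DMEM/F12 with 10% FBS and 1% penicillin-streptomycin, then whole-cell patch-clamped at 19–22°C, 24–48 h after plating. After a 5 min equilibration, Eh was stepped from −100 to +100 mV in 20 mV steps, 1 min each. A 5 min control preceded cumulative bath peptide addition (3.5–480 nM final), with amiloride added at the end. EC50 was fitted at −100 mV.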

A549 [2] = assay: Activation of tetraethylammonium-sensitive potassium channel in human A549 cells at 120 nM at holding potential -100 mV by whole cell patch clamp technique
A549 [3] = assay: Activation of amiloride-sensitive epithelial sodium channel in human A549 cells at 120 nM at holding potential -100 to + 100 mV by whole cell patch clamp technique; how it was run: as §1

Row | Structure (SMILES) | Activity (A549 [1]) | Activity (A549 [2]) [%] | Activity (A549 [3]) [%]
1 | C[C@@H]1NC(=O)CNC(=O)[C@H](CCC(=O)O)NC(=O)[C@@H]2CCCN2C(=O)[C@H]([C@H](C)O)NC(=O)[C@H](CCC(=O)O)NC(=O)[C@H](CCCNC(=N)N)NC(=O)[C@H](CCC(N)=O)NC(=O)[C@@H](N)CSSC[C@@H](C(=O)O)NC(=O)CNC(=O)CNC(=O)[C@H](CCCCN)NC(=O)[C@H](C)NC(=O)[C@H](CCC(=O)O)NC1=O | inactive |  | 
2 | C[C@@H]1NC(=O)CNC(=O)[C@H](C)NC(=O)[C@@H]2CCCN2C(=O)[C@H](C)NC(=O)[C@H](CCC(=O)O)NC(=O)[C@H](CCCNC(=N)N)NC(=O)[C@H](CCC(N)=O)NC(=O)CNC(=O)[C@@H](N)CSSC[C@@H](C(=O)O)NC(=O)[C@H](Cc2ccc(O)cc2)NC(=O)[C@H](Cc2c[nH]c3ccccc23)NC(=O)[C@@H]2CCCN2C(=O)[C@H](CCCCN)NC(=O)[C@H](C)NC(=O)[C@H](C)NC1=O (H-CGQREAPAGAAAKPWYC-OH; disulfide 1-17) | inactive |  | 
3 | C[C@@H]1NC(=O)CNC(=O)[C@H](CCC(=O)O)NC(=O)[C@@H]2CCCN2C(=O)[C@H]([C@H](C)O)NC(=O)[C@H](CCC(=O)O)NC(=O)[C@H](CCCNC(=N)N)NC(=O)[C@H](CCC(N)=O)NC(=O)CNC(=O)CCCCCNC(=O)CNC(=O)[C@H](Cc2ccc(O)cc2)NC(=O)[C@H](Cc2c[nH]c3ccccc23)NC(=O)[C@@H]2CCCN2C(=O)[C@H](CCCCN)NC(=O)[C@H](C)NC(=O)[C@H](CCC(=O)O)NC1=O | inactive |  | 
4 | C[C@@H]1NC(=O)CNC(=O)[C@H](CCC(=O)O)NC(=O)[C@@H]2CCCN2C(=O)[C@H]([C@H](C)O)NC(=O)[C@H](CCC(=O)O)NC(=O)[C@H](CCCNC(=N)N)NC(=O)[C@H](CCC(N)=O)NC(=O)CNC(=O)CCCNC(=O)CNC(=O)[C@H](Cc2ccc(O)cc2)NC(=O)[C@H](Cc2c[nH]c3ccccc23)NC(=O)[C@@H]2CCCN2C(=O)[C@H](CCCCN)NC(=O)[C@H](C)NC(=O)[C@H](CCC(=O)O)NC1=O | inactive |  | 
5 | C[C@@H]1NC(=O)CNC(=O)[C@H](CCC(=O)O)NC(=O)[C@@H]2CCCN2C(=O)[C@H]([C@H](C)O)NC(=O)[C@H](CCC(=O)O)NC(=O)[C@H](CCCNC(=N)N)NC(=O)[C@H](CCC(N)=O)NC(=O)CNC(=O)CCCCCCNC(=O)[C@H](Cc2ccc(O)cc2)NC(=O)[C@H](Cc2c[nH]c3ccccc23)NC(=O)[C@@H]2CCCN2C(=O)[C@H](CCCCN)NC(=O)[C@H](C)NC(=O)[C@H](CCC(=O)O)NC1=O | inactive |  | 
6 | C[C@@H]1NC(=O)CNC(=O)[C@H](CCC(=O)O)NC(=O)[C@@H]2CCCN2C(=O)[C@H]([C@H](C)O)NC(=O)[C@H](CCC(=O)O)NC(=O)[C@H](CCCNC(=N)N)NC(=O)[C@H](CCC(N)=O)NC(=O)CNC(=O)[C@@H](N)CSSC[C@@H](C(=O)O)NC(=O)[C@H](Cc2ccc(O)cc2)NC(=O)[C@H](Cc2c[nH]c3ccccc23)NC(=O)[C@@H]2CCCN2C(=O)[C@H](CCCCN)NC(=O)[C@H](C)NC(=O)[C@H](CCC(=O)O)NC1=O |  | 0.6 | 99.4

Reference: ChEMBL document CHEMBL1287703, “Essential structural features of TNF-α lectin-like domain derived peptides for activation of amiloride-sensitive sodium current in A549 cells” (J Med Chem, 2010)
